{
  "source": "ChEMBL document CHEMBL3596186",
  "about": "“Synthesis and biological evaluation of diarylthiazole derivatives as antimitotic and antivascular agents with potent antitumor activity” (Bioorg Med Chem, 2015)",
  "key": {"[1]": {"system": "MCF7", "assay": "Resistance ratio, ratio of IC50 for human doxorubicin-resistant MCF7 cells to IC50 for human MCF7 cells", "assay_type": "functional", "how_it_was_run": "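MTT assay: log-phase cells at 40,000-50,000 cells/mL in RPMI-1640 with 10% FBS, exposed to graded concentrations for 48 h, then MTT 3 h, DMSO solubilization, absorbance at 570 nm. IC50 from growth versus untreated control, at least three independent experiments. Ratio = resistant-line IC50 / parental-line IC50.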"}, "[2]": {"system": "HepG2", "assay": "Induction of apoptosis in human HepG2 cells assessed as viable cells at 0.5 uM after 24 hrs by annexin V/propidium iodide staining-based flow cytometry (reference value: 89.8%)", "assay_type": "functional", "details": "HepG2, 24 h, read-out: Activity"}, "[3]": {"system": "HepG2", "assay": "Induction of apoptosis in human HepG2 cells assessed as necrotic cells at 0.5 uM after 24 hrs by annexin V/propidium iodide staining-based flow cytometry (reference value: 1.59%)", "assay_type": "functional"}, "[4]": {"system": "HCT-116", "assay": "Antitumor activity against human HCT116 cells xenografted in Balb/c athymic nude mouse assessed as tumor growth inhibition at 20 mg/kg, ip administered daily after 42 days", "assay_type": "functional", "details": "HCT-116, ip, 1008 h, read-out: TGI", "how_it_was_run": "(§1)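 Female Balb/C athymic nude mice, 5-6 weeks old, implanted s.c. in the right flank with HCT116 cells in 100 µL HBSS. Tumor volume (π/6 × L × W²) and body weight measured every 2 days. Inhibition = (1 − treated/control tumor weight) × 100%.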"}, "[5]": {"system": "HepG2", "assay": "Induction of apoptosis in human HepG2 cells assessed as late apoptotic cells at 0.2 uM after 48 hrs by annexin V/propidium iodide staining-based flow cytometry (reference value: 3.74%)", "assay_type": "functional"}, "[6]": {"assay": "Inhibition of pig microtubule polymerization after 30 mins by turbidimetric assay", "design": "species or system Sus scrofa", "how_it_was_run": "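Porcine-brain MAP-rich tubulin at 3 mg/mL preincubated 30 min at 4 °C in 0.1 M PIPES pH 6.9, 2 mM MgCl2, 0.5 mM EGTA. Compounds added 2 min before the run, then 1 mM GTP. Turbidity followed kinetically at 340 nm at 37 °C; assembly IC50 derived by Hamel's method.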"}, "[7]": {"system": "HepG2", "assay": "Induction of apoptosis in human HepG2 cells assessed as late apoptotic cells at 0.5 uM after 48 hrs by annexin V/propidium iodide staining-based flow cytometry (reference value: 3.74%)", "assay_type": "functional"}, "[8]": {"system": "HCT-116", "assay": "Induction of apoptosis in human HCT116 cells assessed as necrotic cells at 0.5 uM after 24 hrs by annexin V/propidium iodide staining-based flow cytometry (reference value: 3.49%)", "assay_type": "functional"}, "[9]": {"system": "HepG2", "assay": "Cell cycle arrest in human HepG2 cells assessed as accumulation at G1 phase at 0.5 uM after 24 hrs by flow cytometry (reference value: 62.74%)", "assay_type": "functional"}, "[10]": {"system": "NCI-H1975", "assay": "Antiproliferative activity against human gefitinib-resistant NCI-H1975 cells after 48 hrs by MTT assay", "assay_type": "functional, cell-based", "details": "NCI-H1975, 48 h"}, "[11]": {"system": "HepG2", "assay": "Antimitotic activity in human HepG2 cells assessed as inhibition of microtubule formation at 0.2 uM after 24 hrs by DAPI staining-based immmunofluorescence assay", "assay_type": "functional, cell-based", "how_it_was_run": "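HepG2 cells seeded in 6-well plates and treated with compound. Fixed in 4% paraformaldehyde, permeabilized with 0.5% Triton X-100 in PBS, blocked 30 min in 5% goat serum at room temperature. Stained with monoclonal anti-α-tubulin 1 h at room temperature, then fluorescent secondary antibody, nuclei labelled with DAPI. Viewed by fluorescence microscopy.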"}, "[12]": {"system": "HCT-116", "assay": "Antitumor activity against human HCT116 cells xenografted in Balb/c athymic nude mouse assessed as tumor growth inhibition at 50 mg/kg, ip administered daily after 42 days", "assay_type": "functional", "details": "HCT-116, ip, 1008 h, read-out: TGI", "how_it_was_run": "as §1"}, "[13]": {"assay": "Antiproliferative activity against human HCC827 cells after 48 hrs by MTT assay", "assay_type": "functional, cell-based", "details": "HCC827, 48 h"}, "[14]": {"system": "HCT-116", "assay": "Antiproliferative activity against human HCT116 cells after 48 hrs by MTT assay", "assay_type": "functional, cell-based", "details": "HCT-116, 48 h", "how_it_was_run": "(§2)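 HCT116, HepG2, SMMC-7721, SK-OV-3 and A2780s grown in DMEM; A549 and MCF-7 in RPMI-1640; all with 10% FBS and penicillin/streptomycin at 37 °C, 5% CO2. Log-phase cells at 40,000-50,000 cells/mL treated with graded concentrations for 48 h. MTT 3 h, DMSO solubilization, A570. IC50 from percent growth versus untreated control; mean ± SEM of ≥3 independent dose-response experiments.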"}, "[15]": {"system": "HepG2", "assay": "Induction of apoptosis in human HepG2 cells assessed as viable cells at 0.5 uM after 48 hrs by annexin V/propidium iodide staining-based flow cytometry (reference value: 89.8%)", "assay_type": "functional", "details": "HepG2, 48 h, read-out: Activity"}, "[16]": {"system": "HUVEC", "assay": "Antivascular activity against HUVEC assessed as inhibition of tube formation at 125 to 500 nM after 8 hrs by Matrigel assay", "assay_type": "functional, cell-based", "details": "Homo sapiens", "how_it_was_run": "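Wells of prechilled plates coated with Matrigel and solidified 45 min at 37 °C. HUVECs (1 × 10^4) in EBM-2 containing compound (125-500 nM) seeded onto the gel and incubated 8 h at 37 °C. Capillary networks photographed at 100×; tubule numbers and line lengths counted manually.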"}, "[17]": {"system": "A549", "assay": "Antiproliferative activity against human taxol-resistant A549 cells after 48 hrs by MTT assay", "assay_type": "functional, cell-based", "details": "A549, 48 h", "how_it_was_run": "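MCF-7/ADR (doxorubicin-resistant) and A549/T (taxol-resistant) cells in RPMI-1640 with 10% FBS and penicillin/streptomycin. Log-phase cells at 40,000-50,000 cells/mL exposed to graded concentrations for 48 h. MTT 3 h, DMSO solubilization, absorbance 570 nm. IC50 from percent growth versus untreated control; mean ± SEM of ≥3 independent experiments.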"}, "[18]": {"system": "HepG2", "assay": "Induction of apoptosis in human HepG2 cells assessed as viable cells at 0.2 uM after 48 hrs by annexin V/propidium iodide staining-based flow cytometry (reference value: 89.8%)", "assay_type": "functional", "details": "HepG2, 48 h, read-out: Activity"}, "[19]": {"system": "HepG2", "assay": "Cell cycle arrest in human HepG2 cells assessed as accumulation at G2/M phase at 1 uM after 24 hrs by flow cytometry (reference value: 11.29%)", "assay_type": "functional"}, "[20]": {"assay": "Antiproliferative activity against human A2780S cells after 48 hrs by MTT assay", "assay_type": "functional, cell-based", "details": "A2780, 48 h", "how_it_was_run": "as §2"}, "[21]": {"system": "HepG2", "assay": "Cell cycle arrest in human HepG2 cells assessed as accumulation at G1 phase at 1 uM after 24 hrs by flow cytometry (reference value: 62.74%)", "assay_type": "functional"}, "[22]": {"system": "SK-OV-3", "assay": "Antiproliferative activity against human SKOV3 cells after 48 hrs by MTT assay", "assay_type": "functional, cell-based", "details": "SK-OV-3, 48 h", "how_it_was_run": "as §2"}},
  "note": "Calls of active or inactive are those of the source. No cut-off for these calls is given here.",
  "data": [
    {"smiles": "CCOc1ccc(-c2nc(N)sc2-c2cc(OC)c(OC)c(OC)c2)cc1", "values": [
      {"measurement": "Ratio IC50", "setting": "[1]", "value": 1.9},
      {"measurement": "viability at 0.5 µM", "setting": "[2]", "value": 80.7, "unit": "%"},
      {"measurement": "Activity", "setting": "[3]", "value": 0.81, "unit": "%"},
      {"measurement": "inhibition in vivo at 20 mg/kg", "setting": "[4]", "value": 49.5, "unit": "%"},
      {"measurement": "Activity", "setting": "[5]", "value": 4.17, "unit": "%"},
      {"measurement": "IC50", "setting": "[6]", "value": 2740, "unit": "nM"},
      {"measurement": "Activity", "setting": "[7]", "value": 4.38, "unit": "%"},
      {"measurement": "Activity", "setting": "[8]", "value": 3.5, "unit": "%"},
      {"measurement": "Activity", "setting": "[9]", "value": 30.08, "unit": "%"},
      {"measurement": "IC50", "setting": "[10]", "value": 217, "unit": "nM"},
      {"measurement": "Activity", "setting": "[11]", "value": "Active"},
      {"measurement": "inhibition in vivo at 50 mg/kg", "setting": "[12]", "value": 55.1, "unit": "%"},
      {"measurement": "IC50", "setting": "[13]", "value": 97, "unit": "nM"},
      {"measurement": "IC50", "setting": "[14]", "value": 8.4, "unit": "nM"},
      {"measurement": "viability at 0.5 µM", "setting": "[15]", "value": 29.6, "unit": "%"},
      {"measurement": "Activity", "setting": "[16]", "value": "Active"},
      {"measurement": "IC50", "setting": "[17]", "value": 43, "unit": "nM"},
      {"measurement": "viability at 0.2 µM", "setting": "[18]", "value": 28.5, "unit": "%"},
      {"measurement": "Activity", "setting": "[19]", "value": 83.67, "unit": "%"},
      {"measurement": "IC50", "setting": "[20]", "value": 16, "unit": "nM"},
      {"measurement": "Activity", "setting": "[21]", "value": 8.69, "unit": "%"},
      {"measurement": "IC50", "setting": "[22]", "value": 14.2, "unit": "nM"}
    ]}
  ]
}
